Structures are written as SMILES. “Also recorded” adds a separate entry of the source. Where two headings read alike, the source gives them in different places.

The text below walks through data of publication PMC6358270 (Toxicological Sciences, 2018).

The conditions of series [1]: ref Wolenski et al., 2017; cited from earlier work.
Series [2] deals with primary human hepatocytes. The settings on record: ref Wolenski et al., 2017; cited from earlier work.
Series [3] relates to HepG2 cells. As to conditions: ref Otieno et al., 2018, cited from earlier work; for effect on OCR / basal respiration: HepG2 cells.
In a further series the target is T1, human NTCP (Homo sapiens, UniProt Q14973).
T1 sequence (Q14973 1-349): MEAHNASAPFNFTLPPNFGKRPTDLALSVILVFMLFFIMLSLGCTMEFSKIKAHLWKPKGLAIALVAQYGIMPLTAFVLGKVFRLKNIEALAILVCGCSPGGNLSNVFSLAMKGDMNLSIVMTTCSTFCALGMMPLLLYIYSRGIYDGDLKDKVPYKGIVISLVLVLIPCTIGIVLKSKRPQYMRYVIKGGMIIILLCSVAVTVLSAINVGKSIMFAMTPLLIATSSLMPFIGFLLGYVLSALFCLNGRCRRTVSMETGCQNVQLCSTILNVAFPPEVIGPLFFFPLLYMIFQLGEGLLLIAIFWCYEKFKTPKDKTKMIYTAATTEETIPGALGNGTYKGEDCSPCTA
Briefly: NTCP uptake transporter inhibition Ki determination in CHO cells. It counts as cell-based. As to conditions: based on alpha >> 1, increasing Km, nearly constant Vmax.

The test system of another series is patients with T2D. As to conditions: Phase II clinical trials, ref Kaku et al., 2015; cited from earlier work.
Series [4] concerns the target human BSEP ABC transporter (Homo sapiens, UniProt O95342). Briefly: BSEP vesicular transport inhibition Ki determination assay. The format is biochemical. Put shortly:
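Inside-out membrane vesicles expressing BSEP. Transporter-specific taurocholate accumulation was measured across a range of test compound concentrations.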

For series [5] the following is noted: rat; ref unpublished data; cited from earlier work.
Series [6] relates to HepG2 cells. Briefly: In vitro ROS assay. It counts as cell-based, human. The settings on record: nominal media concentrations up to 200 μM, 1 h or 24 h.
For another series, the system named is TAK-875-treated patients. As to conditions: cited from earlier work; for patients with ALT elevations > 3× ULN: clinical.

Sequence of human BSEP ABC transporter (O95342 whole entry): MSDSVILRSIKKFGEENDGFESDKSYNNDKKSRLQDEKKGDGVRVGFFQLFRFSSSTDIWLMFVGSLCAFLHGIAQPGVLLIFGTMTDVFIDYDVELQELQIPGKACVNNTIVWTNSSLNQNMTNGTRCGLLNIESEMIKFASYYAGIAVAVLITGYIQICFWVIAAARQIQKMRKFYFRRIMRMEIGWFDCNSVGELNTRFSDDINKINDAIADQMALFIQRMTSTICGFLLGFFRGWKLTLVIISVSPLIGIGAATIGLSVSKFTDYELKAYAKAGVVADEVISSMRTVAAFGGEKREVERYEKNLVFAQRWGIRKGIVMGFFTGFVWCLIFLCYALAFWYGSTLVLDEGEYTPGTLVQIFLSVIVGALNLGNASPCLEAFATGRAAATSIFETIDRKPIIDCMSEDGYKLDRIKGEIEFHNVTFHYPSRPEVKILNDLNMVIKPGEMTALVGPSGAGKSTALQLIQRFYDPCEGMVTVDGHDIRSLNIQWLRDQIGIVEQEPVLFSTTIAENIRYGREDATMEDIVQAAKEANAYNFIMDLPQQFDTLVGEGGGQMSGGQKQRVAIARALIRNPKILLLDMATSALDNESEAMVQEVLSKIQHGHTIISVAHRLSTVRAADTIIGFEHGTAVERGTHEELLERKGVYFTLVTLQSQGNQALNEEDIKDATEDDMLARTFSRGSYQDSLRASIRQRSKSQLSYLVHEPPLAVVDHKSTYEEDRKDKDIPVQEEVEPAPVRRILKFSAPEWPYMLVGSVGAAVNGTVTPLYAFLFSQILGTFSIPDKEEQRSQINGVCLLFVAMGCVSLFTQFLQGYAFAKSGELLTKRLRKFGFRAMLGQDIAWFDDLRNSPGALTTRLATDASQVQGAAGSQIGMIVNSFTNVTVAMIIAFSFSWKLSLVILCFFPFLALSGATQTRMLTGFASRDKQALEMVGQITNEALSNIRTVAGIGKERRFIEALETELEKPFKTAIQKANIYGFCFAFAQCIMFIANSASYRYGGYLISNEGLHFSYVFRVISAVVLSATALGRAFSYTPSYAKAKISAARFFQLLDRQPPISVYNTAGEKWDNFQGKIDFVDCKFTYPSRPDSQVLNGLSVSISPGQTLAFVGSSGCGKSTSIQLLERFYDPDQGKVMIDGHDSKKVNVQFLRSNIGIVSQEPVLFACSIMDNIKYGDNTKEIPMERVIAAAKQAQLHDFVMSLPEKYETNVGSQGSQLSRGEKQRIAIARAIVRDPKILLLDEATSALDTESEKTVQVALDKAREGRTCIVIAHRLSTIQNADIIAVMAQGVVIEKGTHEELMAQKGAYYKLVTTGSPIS

With `Cc1cc(OCCCS(C)(=O)=O)cc(C)c1-c1cccc(COc2ccc3c(c2)OC[C@H]3CC(=O)O[C@@H]2O[C@H](C(=O)O)[C@@H](O)[C@H](O)[C@H]2O)c1` [TAK-875-Glu], the compound-induced oxidative stress result in [1] is listed as “no evidence of compound-induced oxidative stress was detected; also recorded: not found to be inducers of oxidative stress”. In addition, in [2], the “effect on oxygen consumption rate (OCR)” value was “reduce the oxygen consumption rate (OCR) in a dose-dependent manner”. In the series with HepG2 cells [3], the “effect on OCR / basal respiration” value is listed as “no effect on basal respiration” and the effects on mitochondria entry was “negligible effects on mitochondria”.

For orientation: Ki means the equilibrium dissociation constant of an inhibitor or competing ligand from its target. High values mean a looser hold on the target, low ones a stronger hold on the target. Take `Cc1cc(OCCCS(C)(=O)=O)cc(C)c1-c1cccc(COc2ccc3c(c2)OC[C@H]3CC(=O)O)c1` [TAK-875, fasiglifam]: the compound-induced oxidative stress entry in series [1] is listed as “no evidence of compound-induced oxidative stress was detected; also recorded: not found to be inducers of oxidative stress”. Moreover, the “effect on oxygen consumption rate (OCR)” value in series [2] was “reduce the oxygen consumption rate (OCR) in a dose-dependent manner”. Besides, the “mode of NTCP inhibition” value at human NTCP is reported as “competitive”. For the same molecule, the “effect on OCR / basal respiration” value in the series on HepG2 cells [3] is recorded as “dose-dependent reduction in OCR”. Further, the “effect on blood glucose levels and HbA1c” value with patients with T2D was “lowered blood glucose levels and glycated hemoglobin (HbA1c)”. In series [4], the Ki turned out to be 17.2 µM. Also, the “mode of BSEP inhibition” value in [4] (based on alpha value, Km and Vmax trends) is listed as “mixed”. In addition, the “BSEP alpha constant for inhibition” value in series [4] (mixed-type inhibition model) worked out at 2.172. Further, in [5], the “concentration in liver versus plasma” value was “roughly equivalent”. In addition, the “ROS production / oxidative stress (DHE fluorescence)” value in the series on HepG2 cells [6] is “not observed”. The “cases of serious liver injury, incidence” value in the series with TAK-875-treated patients (clinical trials, ref Marcinak et al., 2018) was 0.03%. For the same molecule, the “patients with ALT elevations > 3× ULN” value with TAK-875-treated patients (daily doses of 200 mg, ref unpublished data) is 4.0%; with TAK-875-treated patients (daily doses ranging from 25 to 50 mg, ref Marcinak et al., 2018), 2.8%. Also, the “cases of serious liver injury” value in the series with TAK-875-treated patients (in 9139 TAK-875-treated patients, ref Marcinak et al., 2018) is given as 3 cases.
